# Measured values gathered from unrelated publications.
# Each line is one published result; the experiments were not run side by side.
# Target: Serine/threonine-protein kinase haspin (HASPIN, Homo sapiens, UniProt Q8TF76)
# One construct used (Q8TF76 1-798): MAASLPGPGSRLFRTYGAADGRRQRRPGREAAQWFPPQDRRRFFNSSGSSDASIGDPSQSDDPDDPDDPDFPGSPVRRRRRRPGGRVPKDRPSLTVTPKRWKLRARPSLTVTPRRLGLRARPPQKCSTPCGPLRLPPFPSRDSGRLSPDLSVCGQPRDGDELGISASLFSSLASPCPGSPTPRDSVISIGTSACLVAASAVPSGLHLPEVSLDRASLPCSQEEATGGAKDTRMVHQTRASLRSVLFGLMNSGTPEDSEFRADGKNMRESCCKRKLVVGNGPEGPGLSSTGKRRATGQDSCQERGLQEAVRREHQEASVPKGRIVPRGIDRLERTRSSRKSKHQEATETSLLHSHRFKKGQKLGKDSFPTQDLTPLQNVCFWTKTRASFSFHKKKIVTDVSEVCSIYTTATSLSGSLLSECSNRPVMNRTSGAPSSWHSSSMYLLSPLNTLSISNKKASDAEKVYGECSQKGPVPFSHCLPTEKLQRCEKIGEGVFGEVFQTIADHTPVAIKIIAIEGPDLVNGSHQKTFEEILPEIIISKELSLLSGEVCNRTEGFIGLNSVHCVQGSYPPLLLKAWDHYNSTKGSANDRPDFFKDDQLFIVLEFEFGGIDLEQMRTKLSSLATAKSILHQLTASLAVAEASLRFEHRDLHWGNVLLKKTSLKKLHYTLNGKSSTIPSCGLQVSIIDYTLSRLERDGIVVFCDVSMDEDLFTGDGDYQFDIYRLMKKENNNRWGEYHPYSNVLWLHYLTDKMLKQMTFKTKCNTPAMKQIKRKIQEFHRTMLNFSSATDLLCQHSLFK
Structure (SMILES),assay,conditions,remaining binding [%]
Cc1cc(NC(=O)c2cccc(S(F)(F)(F)(F)F)c2)cc(-n2ccn3nc(-c4cccnc4)cc23)c1,"cell-free assay, competition with immobilised ligand",1 µM,70.9
c1cnn2ncc(-c3ccnc(N4CCC45COC5)n3)c2c1,binding,1 µM,0.6
c1cncc(-c2cccc(Nc3nccc(NC4CCCCC4)n3)c2)c1,"binding, competition with immobilised ligand",10 µM,23
F[C@@H]1CCN(c2nccc(-c3cnn4ncccc34)n2)C1,binding,1 µM,15
O=C1NC(c2ccccn2)Sc2ccccc21 (stereo not shown),"cell-free assay, competition with immobilised ligand",1 µM,100
CN(C)c1nccc(-c2cnn3ncccc23)n1,binding,1 µM,1.5
COc1cnc(Nc2cccc(S(N)(=O)=O)c2)nc1N1CCN(c2ccccc2)C(=O)C1,"binding, competition with immobilised ligand",1 µM,89
CCS(=O)(=O)c1cc2cc(C[C@@](O)(CC(C)(C)c3ccc(F)cc3C(N)=O)C(F)(F)F)[nH]c2cn1,"cell-free assay, competition with immobilised ligand",1 µM,80
O=C(c1ccc(Nc2nccc(-c3cc4ccccc4s3)n2)cc1)N1CCC(N2CCCC2)CC1,"binding, competition with immobilised ligand",1 µM,64
NS(=O)(=O)c1cc(NC(=O)Cc2ccccc2)ccc1Oc1cccc(Cl)c1,"cell-free assay, competition with immobilised ligand",1 µM,100
O=C(NCC1CCOCC1)c1n[nH]cc1NC(=O)c1c(F)cccc1F,"binding, competition with immobilised ligand",1 µM,88
CN(CCCC(F)(F)F)c1nccc(-c2cnn3ncccc23)n1,binding,1 µM,11
CNC(=O)[C@@H]1CC[C@@H](n2c(-c3ccc4cnccc4c3)nc3ccc(C(=O)NCc4cccc(C(N)=O)c4)cc32)C1,"binding, competition with immobilised ligand",1 µM,99
CC(=O)N1CCC(c2ccc(C(=O)NC3=NCCN3)cc2C(F)(F)F)CC1,"cell-free assay, competition with immobilised ligand",1 µM,78
N[C@H]1CCN(c2nccc(-c3cnn4ncccc34)n2)C1,binding,1 µM,0.4
O=C(c1ccc(Nc2ncc(Cl)c(-c3cc4ccccc4s3)n2)cc1)N1CCC(N2CCCC2)CC1,"binding, competition with immobilised ligand",1 µM,67
FC(F)(F)Oc1cccc(-c2cnc3ccc(-c4ccncc4)nn23)c1,"binding, competition with immobilised ligand",5 µM,4.6
Cc1cnc(Nc2ccc(C(=O)N3CCC(N4CCCC4)CC3)cc2)nc1-c1cc2ccccc2s1,"binding, competition with immobilised ligand",1 µM,83
CCC(=O)N[C@@H]1CC[C@H](C(=O)N(C)c2ccc(-c3nc4ccccc4o3)cc2)C1,"cell-free assay, competition with immobilised ligand",1 µM,100
C[C@H]1CCN(c2nccc(-c3cnn4ncccc34)n2)C1,binding,1 µM,2.1
C[C@H](NC(=O)c1cnc2n1[C@](C)(Cc1ccc(C#N)cc1)C(=O)N2c1cc(Cl)c(F)c(Cl)c1)C(=O)NC1(c2ccccn2)CC1,"cell-free assay, competition with immobilised ligand",1 µM,100
CN(C)c1nccc(-c2cnc3ncccn23)n1,binding,1 µM,2.8
